Test results taken from ChEMBL document CHEMBL3576806, “Design and synthesis of novel arctigenin analogues for the amelioration of metabolic disorders” (ACS Med Chem Lett, 2015).
Each block holds one molecule with its values, some of them ahead of it. Activity calls are given as the source filed them. The calls are words filed in the database; no cut-off is given here.

How the values were obtained:
L6 [1] = assay: Increase in glucose uptake in rat L6 cells at 24 uM pre-treated with compound for 30 mins using 2-deoxy-D-[1,2-3H]glucose and measured after 2 hrs by liquid scintillation counting method; format: functional
Procedure, shortened: (§1)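 L6 myotubes exposed to compound for 2 h at 1.5, 3, 6, 12 or 24 μM; 2-deoxyglucose uptake expressed as fold over untreated control; 3 μM (−)-arctigenin run alongside as positive control; mean ± SEM of 3 independent experiments.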

L6 [2] = assay: Ratio of glucose uptake in rat L6 cells at 24 uM after 2 hrs to glucose uptake in rat L6 cells at 24 uM after 2 hrs in presence of 3 uM (-)-arctigenin; format: functional
Procedure, shortened: (§2)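 Glucose uptake in L6 myotubes after 2 h compound exposure divided by uptake with the 3 μM (−)-arctigenin positive control run in parallel.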

L6 [3] = assay: Increase in glucose uptake in rat L6 cells at 24 uM pre-treated with compound for 30 mins using 2-deoxy-D-[1,2-3H]glucose and measured after 2 hrs […] by liquid scintillation counting method; format: functional; procedure, shortened: as §1
L6 [4] = assay: Induction of AMPK phosphorylation in rat L6 cells at 3 uM incubated for 2 hrs by Western blotting method; format: cell-based
Procedure, shortened: (§3)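 L6 myotubes treated 2 h at the stated concentrations; phosphorylated AMPK and phosphorylated ACC detected by immunoblot.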

L6 [5] = assay: Induction of AMPK phosphorylation in rat L6 cells at 6 uM incubated for 2 hrs by Western blotting method; format: cell-based; procedure, shortened: as §3
L6 [6] = assay: Induction of AMPK activation in rat L6 cells assessed as increase in ACC phosphorylation at 1.5 uM incubated for 2 hrs by Western blotting method; format: cell-based; procedure, shortened: as §3
L6 [7] = assay: Increase in glucose uptake in rat L6 cells at 6 uM pre-treated with compound for 30 mins using 2-deoxy-D-[1,2-3H]glucose and measured after 2 hrs […] by liquid scintillation counting method; format: functional; procedure, shortened: as §1
L6 [8] = assay: Induction of AMPK activation in rat L6 cells assessed as increase in ACC phosphorylation at 6 uM incubated for 2 hrs by Western blotting method; format: cell-based; procedure, shortened: as §3
L6 [9] = assay: Induction of AMPK activation in rat L6 cells assessed as increase in ACC phosphorylation at 3 uM incubated for 2 hrs by Western blotting method; format: cell-based; procedure, shortened: as §3
L6 [10] = assay: Induction of AMPK phosphorylation in rat L6 cells at 1.5 uM incubated for 2 hrs by Western blotting method; format: cell-based; procedure, shortened: as §3
L6 [11] = assay: Ratio of glucose uptake in rat L6 cells at 6 uM after 2 hrs to glucose uptake in rat L6 cells at 6 uM after 2 hrs in presence of 3 uM (-)-arctigenin; format: functional; procedure, shortened: as §2
L6 [12] = assay: Increase in glucose uptake in rat L6 cells at 6 uM pre-treated with compound for 30 mins using 2-deoxy-D-[1,2-3H]glucose and measured after 2 hrs by liquid scintillation counting method; format: functional; procedure, shortened: as §1
L6 [13] = assay: Increase in glucose uptake in rat L6 cells at 1.5 uM pre-treated with compound for 30 mins using 2-deoxy-D-[1,2-3H]glucose and measured after 2 hrs by liquid scintillation counting method; format: functional; procedure, shortened: as §1
L6 [14] = assay: Ratio of glucose uptake in rat L6 cells at 1.5 uM after 2 hrs to glucose uptake in rat L6 cells at 1.5 uM after 2 hrs in presence of 3 uM (-)-arctigenin; format: functional; procedure, shortened: as §2
L6 [15] = assay: Increase in glucose uptake in rat L6 cells at 1.5 uM pre-treated with compound for 30 mins using 2-deoxy-D-[1,2-3H]glucose and measured after 2 hrs in presence of 3 uM (-)-arctigenin by liquid scintillation counting method; format: functional; procedure, shortened: as §1
L6 [16] = assay: Increase in glucose uptake in rat L6 cells at 3 uM […] using 2-deoxy-D-[1,2-3H]glucose and measured after 2 hrs […] by liquid scintillation counting method; format: functional; procedure, shortened: as §1
L6 [17] = assay: Ratio of glucose uptake in rat L6 cells at 3 uM after 2 hrs to glucose uptake in rat L6 cells at 3 uM after 2 hrs in presence of 3 uM (-)-arctigenin; format: functional; procedure, shortened: as §2
L6 [18] = assay: Increase in glucose uptake in rat L6 cells at 3 uM pre-treated with compound for 30 mins using 2-deoxy-D-[1,2-3H]glucose and measured after 2 hrs by liquid scintillation counting method; format: functional; procedure, shortened: as §1
L6 [19] = assay: Increase in glucose uptake in rat L6 cells at 3 umol/L pre-treated with compound for 30 mins using 2-deoxy-D-[1,2-3H]glucose and measured after 2 hrs by liquid scintillation counting method relative to control; format: functional; procedure, shortened: as §1
L6 [20] = assay: Increase in glucose uptake in rat L6 cells at 0.75 uM to 3 uM pre-treated with compound for 30 mins using 2-deoxy-D-[1,2-3H]glucose and measured after 2 hrs by liquid scintillation counting method; format: functional, cell-based
L6 [21] = assay: Induction of depolarization of mitochondrial membrane potential in rat L6 cells incubated for 10 mins by fluorescence based assay; format: functional, cell-based
Procedure, shortened: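 L6 myotubes treated 10 min over a concentration series; mitochondrial membrane potential (Δψm) depolarization measured; mean ± SEM, n = 3 independent experiments.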

L6 [22] = assay: Induction of fatty acid oxidation in rat L6 cells using [9,10-3H(N)]-palmitic acid incubated for 2 hrs in presence of AMPK inhibitor compound-C; format: functional, cell-based
Procedure, shortened: (§4)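 Fatty acid oxidation measured in L6 myotubes after compound treatment, also with compound C to block AMPK; mean ± SEM, n = 3 independent experiments.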

L6 [23] = assay: Induction of fatty acid oxidation in rat L6 cells at 6 uM using [9,10-3H(N)]-palmitic acid incubated for 2 hrs; format: functional, cell-based; procedure, shortened: as §4
[24] = Tmax in ob/ob mouse at 50 mg/kg, ip measured after 0.5 to 24 hrs; format: ADME, organism-based; conditions: in vivo
L6 [25] = assay: Increase in glucose uptake in rat L6 cells pre-treated with compound for 30 mins using 2-deoxy-D-[1,2-3H]glucose and measured after 2 hrs in presence of 10 uM AMPK inhibitor compound-C by liquid scintillation counting method; format: functional, cell-based
Procedure, shortened: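 L6 myotube 2-deoxyglucose uptake after compound exposure, tested with and without the AMPK inhibitor compound C; mean ± SEM, n = 3 independent experiments.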

L6 [26] = assay: Ratio of glucose uptake in rat L6 cells at 12 uM after 2 hrs to glucose uptake in rat L6 cells at 12 uM after 2 hrs in presence of 3 uM (-)-arctigenin; format: functional; procedure, shortened: as §2
L6 [27] = assay: Increase in glucose uptake in rat L6 cells at 12 uM pre-treated with compound for 30 mins using 2-deoxy-D-[1,2-3H]glucose and measured after 2 hrs by liquid scintillation counting method; format: functional; procedure, shortened: as §1
L6 [28] = assay: Increase in glucose uptake in rat L6 cells at 12 uM pre-treated with compound for 30 mins using 2-deoxy-D-[1,2-3H]glucose and measured after 2 hrs […] by liquid scintillation counting method; format: functional; procedure, shortened: as §1

SMILES: COc1ccc(C[C@H]2COC(=O)[C@@H]2Cc2cccc(O)c2)cc1OC
Activity (L6 [1]): 180.3%
Ratio (L6 [2]): 0.828
Activity (L6 [3]): 217.8%

SMILES: COc1ccc(C[C@H]2COC(=O)[C@@H]2Cc2ccc(Cl)cc2)cc1OC
Activity (L6 [4]): Active
Activity (L6 [5]): Active
Activity (L6 [6]): Active
Activity (L6 [7]): 185.5%
Activity (L6 [8]): Active
Activity (L6 [9]): Active
Activity (L6 [10]): Active
Ratio (L6 [11]): 1.03
Activity (L6 [12]): 191.1%

SMILES: COc1cc(C[C@H]2C(=O)OC[C@@H]2Cc2cc(OC)c(OC)c(OC)c2)ccc1O
Activity (L6 [7]): 233.9%
Ratio (L6 [11]): 0.551
Activity (L6 [12]): 128.8%

SMILES: COc1ccc(C[C@H]2COC(=O)[C@@H]2Cc2ccccc2O)cc1OC
Activity (L6 [13]): 137.6%
Ratio (L6 [14]): 0.579
Activity (L6 [15]): 237.6%

SMILES: COc1ccccc1C[C@H]1C(=O)OC[C@@H]1Cc1ccc(OC)c(OC)c1
Activity (L6 [16]): 190.1%
Ratio (L6 [17]): 0.512
Activity (L6 [18]): 97.4%

SMILES: COc1ccc(C[C@@H]2COC(=O)[C@H]2Cc2ccc(Cl)cc2)cc1OC
Activity (L6 [13]): 103.1%
Ratio (L6 [14]): 0.494
Activity (L6 [4]): inactive
Activity (L6 [5]): inactive
Activity (L6 [6]): inactive
Activity (L6 [8]): inactive
Activity (L6 [9]): inactive
Activity (L6 [10]): inactive
Activity (L6 [15]): 208.9%

SMILES: COc1ccc(C[C@H]2COC(=O)[C@@H]2Cc2ccc(F)cc2)cc1OC
Activity (L6 [13]): 116.4%
Ratio (L6 [14]): 0.486
Activity (L6 [15]): 239.6%

SMILES: COc1cc(C[C@H]2C(=O)OC[C@@H]2Cc2ccc(OC)c(OC)c2)ccc1O [ARCTIGENIN]
fold change (FC) (L6 [19]): 1.75
Activity (L6 [20]): Dose-dependent effect

SMILES: COc1ccc(C[C@H]2COC(=O)[C@@H]2Cc2ccc(OC)c(OC)c2)cc1OC
Activity (L6 [16]): 237.6%
Ratio (L6 [17]): 0.577
Activity (L6 [18]): 137.1%

SMILES: COc1ccc(C[C@H]2COC(=O)[C@@H]2Cc2ccc(Br)cc2)cc1OC
Activity (L6 [7]): 269.2%
Ratio (L6 [11]): 0.654
Activity (L6 [12]): 176%

Tmax [24]: 30 min
SMILES: COc1cc(CC2C(=O)OCC2Cc2ccc(OC)c(OC)c2)ccc1O (racemic)
fold change (FC) (L6 [19]): 1.62
Activity (L6 [21]): Dose-dependent effect
Activity (L6 [22]): inactive
Activity (L6 [4]): Active
Activity (L6 [6]): Active
Activity (L6 [23]): Active
Activity (L6 [9]): Active
Activity (L6 [20]): Dose-dependent effect
Activity (L6 [10]): Active
Activity (L6 [25]): inactive

SMILES: COc1cccc(C[C@H]2C(=O)OC[C@@H]2Cc2ccc(OC)c(OC)c2)c1
Ratio (L6 [26]): 0.564
Activity (L6 [27]): 119.2%
Activity (L6 [28]): 211.3%

SMILES: COc1ccc(C[C@H]2C(=O)OC[C@@H]2Cc2ccc(OC)c(OC)c2)cc1O
Activity (L6 [13]): 100.4%
Ratio (L6 [14]): 0.531
Activity (L6 [15]): 188.9%
